Test results as given in ChEMBL document CHEMBL3580617, “Discovery of Benzimidazole CYP11B2 Inhibitors with in Vivo Activity in Rhesus Monkeys” (ACS Med Chem Lett, 2015).
Calls of active or inactive are those of the source. No cut-off for these calls is given here.

Assays:
[1] = species: Homo sapiens; test: Selectivity index, ratio of IC50 for human CYP11B1 to IC50 for human CYP11B2
Summary of the method: (§1)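 Human CYP11B2 and CYP11B1 inhibition was tested in cell-based assays. Selectivity was taken as the hCYP11B1 IC50 divided by the hCYP11B2 IC50.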

[2] = Plasma clearance in rhesus monkey at 1 mg/kg, po or 0.5 mg/kg, iv by LC-MS/MS method; assay type: ADME, organism-based, Macaca mulatta
[3] = target: T1, Steroid 17-alpha-hydroxylase/17,20 lyase (Homo sapiens, UniProt P05093); test: Inhibition of human CYP17 expressed in COS7 cells incubated for 1 hr before 17-hydroxypregnenolone substrate addition by EIA method; assay type: cell-based, COS-7
T1 sequence (P05093 whole entry): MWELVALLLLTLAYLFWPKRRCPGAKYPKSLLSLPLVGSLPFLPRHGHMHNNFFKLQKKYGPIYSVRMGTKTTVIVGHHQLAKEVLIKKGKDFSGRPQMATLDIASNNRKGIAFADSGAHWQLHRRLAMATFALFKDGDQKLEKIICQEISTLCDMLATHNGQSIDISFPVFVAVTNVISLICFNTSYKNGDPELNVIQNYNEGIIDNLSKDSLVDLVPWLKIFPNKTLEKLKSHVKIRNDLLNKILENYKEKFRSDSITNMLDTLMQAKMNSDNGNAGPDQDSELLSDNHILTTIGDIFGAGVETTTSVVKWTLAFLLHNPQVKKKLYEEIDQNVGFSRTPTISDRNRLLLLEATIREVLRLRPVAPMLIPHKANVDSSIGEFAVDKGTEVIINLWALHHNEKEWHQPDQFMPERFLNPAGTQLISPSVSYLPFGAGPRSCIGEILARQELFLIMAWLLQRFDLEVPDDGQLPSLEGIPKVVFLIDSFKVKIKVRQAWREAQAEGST

[4] = Intrinsic clearance in rhesus monkey liver microsomes at […] incubated for 10 mins before NADPH addition by LC/MS method; assay type: ADME, Macaca mulatta; conditions: read-out: CLH
[5] = target: Cytochrome P450 3A4 (Homo sapiens, UniProt P08684); test: Inhibition of CYP3A4 (unknown origin); assay type: ADME
[6] = system: Rhesus monkey; test: Dose normalized AUC in rhesus monkey at 1 mg/kg, po or 0.5 mg/kg, iv by LC-MS/MS method; assay type: ADME, organism-based, Macaca mulatta; conditions: in vivo
[7] = target: T2, Cytochrome P450 11B1, mitochondrial (Homo sapiens, UniProt P15538); test: Inhibition of human CYP11B1 expressed in V79 cells incubated for 1 hr before 11-deoxycortisol substrate addition by HTRF-based assay; assay type: cell-based; summary of the method: as §1
T2 sequence (P15538 whole entry): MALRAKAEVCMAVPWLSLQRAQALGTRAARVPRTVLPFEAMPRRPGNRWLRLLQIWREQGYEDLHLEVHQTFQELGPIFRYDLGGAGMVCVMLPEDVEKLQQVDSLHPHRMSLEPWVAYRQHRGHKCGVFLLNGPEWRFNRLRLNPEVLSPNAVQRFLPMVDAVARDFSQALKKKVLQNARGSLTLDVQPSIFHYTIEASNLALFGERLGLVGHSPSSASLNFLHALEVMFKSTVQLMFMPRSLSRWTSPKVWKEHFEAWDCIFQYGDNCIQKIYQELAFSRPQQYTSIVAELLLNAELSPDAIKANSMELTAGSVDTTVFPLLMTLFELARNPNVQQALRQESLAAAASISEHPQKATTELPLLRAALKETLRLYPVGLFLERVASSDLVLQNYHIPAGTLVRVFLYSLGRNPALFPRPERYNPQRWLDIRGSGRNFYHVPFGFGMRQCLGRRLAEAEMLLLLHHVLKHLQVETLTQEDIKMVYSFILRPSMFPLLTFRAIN

[8] = target: T3, Steroid 21-hydroxylase (Homo sapiens, UniProt P08686); test: Inhibition of human CYP21 expressed in COS7 cells incubated for 1 hr before […] substrate addition by HTRF-based assay; assay type: cell-based, COS-7
T3 sequence (P08686 whole entry): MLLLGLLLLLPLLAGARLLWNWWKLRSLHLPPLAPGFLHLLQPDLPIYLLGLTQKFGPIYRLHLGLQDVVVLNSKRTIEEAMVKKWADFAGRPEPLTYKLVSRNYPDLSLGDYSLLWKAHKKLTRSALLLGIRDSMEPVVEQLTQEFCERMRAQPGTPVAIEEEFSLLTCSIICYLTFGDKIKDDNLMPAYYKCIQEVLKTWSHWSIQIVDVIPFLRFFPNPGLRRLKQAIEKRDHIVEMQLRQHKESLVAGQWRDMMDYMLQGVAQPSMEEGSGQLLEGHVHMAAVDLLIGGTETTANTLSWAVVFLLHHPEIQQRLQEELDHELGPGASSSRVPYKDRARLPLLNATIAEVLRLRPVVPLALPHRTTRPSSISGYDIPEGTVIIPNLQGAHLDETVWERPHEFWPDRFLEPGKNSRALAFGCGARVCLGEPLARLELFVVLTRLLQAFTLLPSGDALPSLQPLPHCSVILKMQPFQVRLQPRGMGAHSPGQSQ

[9] = species: Homo sapiens; test: Selectivity index, ratio of IC50 for CYP2D6 (unknown origin) to IC50 for human CYP11B2
[10] = system: V79; test: Inhibition of rhesus monkey CYP11B2 expressed in V79 cells incubated for 1 hr before 11-deoxycorticosterone substrate addition by HTRF-based assay; assay type: cell-based; conditions: Macaca mulatta
[11] = species: Homo sapiens; test: Selectivity index, ratio of IC50 for CYP3A4 (unknown origin) to IC50 for human CYP11B2
[12] = species: Homo sapiens; test: Selectivity index, ratio of IC50 for CYP2C9 (unknown origin) to IC50 for human CYP11B2
[13] = Oral bioavailability in rhesus monkey at 1 mg/kg by LC-MS/MS method; assay type: ADME, organism-based, Macaca mulatta; conditions: in vivo
[14] = target: T4, Cytochrome P450 11B2, mitochondrial (Homo sapiens, UniProt P19099); test: Inhibition of human CYP11B2 expressed in V79 cells incubated for 1 hr before 11-deoxycorticosterone substrate addition by HTRF-based assay; assay type: cell-based; summary of the method: as §1
T4 sequence (P19099 whole entry): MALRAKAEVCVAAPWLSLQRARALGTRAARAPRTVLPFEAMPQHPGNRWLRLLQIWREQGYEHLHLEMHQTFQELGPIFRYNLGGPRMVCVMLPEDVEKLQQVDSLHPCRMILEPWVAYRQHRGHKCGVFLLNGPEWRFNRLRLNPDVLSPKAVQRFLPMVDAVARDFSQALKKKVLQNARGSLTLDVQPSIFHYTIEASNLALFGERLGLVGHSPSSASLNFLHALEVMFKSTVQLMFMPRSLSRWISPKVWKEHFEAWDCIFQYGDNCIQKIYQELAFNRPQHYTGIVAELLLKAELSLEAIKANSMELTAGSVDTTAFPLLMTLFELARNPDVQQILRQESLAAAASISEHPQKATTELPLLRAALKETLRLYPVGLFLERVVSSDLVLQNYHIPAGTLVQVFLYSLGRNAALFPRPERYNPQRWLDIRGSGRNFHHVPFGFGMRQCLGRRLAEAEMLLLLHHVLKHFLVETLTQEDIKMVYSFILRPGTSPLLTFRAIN

[15] = target: T5, Cytochrome P450 11B2, mitochondrial (Rattus norvegicus, UniProt P30099); test: Inhibition of rat CYP11B2 expressed in V79 cells incubated for 1 hr before 11-deoxycorticosterone substrate addition by HTRF-based assay; assay type: cell-based; conditions: v79, 1 h
T5 sequence (P30099 whole entry): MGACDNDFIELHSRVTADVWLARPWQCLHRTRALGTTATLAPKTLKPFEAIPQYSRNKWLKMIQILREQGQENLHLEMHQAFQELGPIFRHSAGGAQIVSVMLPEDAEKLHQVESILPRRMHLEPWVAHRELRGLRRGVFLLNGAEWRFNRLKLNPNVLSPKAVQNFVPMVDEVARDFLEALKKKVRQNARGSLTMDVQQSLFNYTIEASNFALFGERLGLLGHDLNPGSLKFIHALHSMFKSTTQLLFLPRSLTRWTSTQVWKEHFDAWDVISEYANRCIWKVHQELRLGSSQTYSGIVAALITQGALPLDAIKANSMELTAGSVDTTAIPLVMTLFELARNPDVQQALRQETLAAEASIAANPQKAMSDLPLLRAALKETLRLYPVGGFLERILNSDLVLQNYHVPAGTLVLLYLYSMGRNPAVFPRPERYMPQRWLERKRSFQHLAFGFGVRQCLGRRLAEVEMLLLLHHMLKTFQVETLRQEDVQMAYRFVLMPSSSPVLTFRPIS

[16] = target: Cytochrome P450 2C9 (Homo sapiens, UniProt P11712); test: Inhibition of CYP2C9 (unknown origin); assay type: ADME
[17] = species: Homo sapiens; test: Selectivity index, ratio of IC50 for CYP19 (unknown origin) to IC50 for human CYP11B2
[18] = target: Cytochrome P450 2D6 (Homo sapiens, UniProt P10635); test: Inhibition of CYP2D6 (unknown origin); assay type: ADME
[19] = target: T6, Aromatase (Homo sapiens, UniProt P11511); test: Inhibition of CYP19 (unknown origin) using MFC substrate incubated for 30 mins
T6 sequence (P11511 whole entry): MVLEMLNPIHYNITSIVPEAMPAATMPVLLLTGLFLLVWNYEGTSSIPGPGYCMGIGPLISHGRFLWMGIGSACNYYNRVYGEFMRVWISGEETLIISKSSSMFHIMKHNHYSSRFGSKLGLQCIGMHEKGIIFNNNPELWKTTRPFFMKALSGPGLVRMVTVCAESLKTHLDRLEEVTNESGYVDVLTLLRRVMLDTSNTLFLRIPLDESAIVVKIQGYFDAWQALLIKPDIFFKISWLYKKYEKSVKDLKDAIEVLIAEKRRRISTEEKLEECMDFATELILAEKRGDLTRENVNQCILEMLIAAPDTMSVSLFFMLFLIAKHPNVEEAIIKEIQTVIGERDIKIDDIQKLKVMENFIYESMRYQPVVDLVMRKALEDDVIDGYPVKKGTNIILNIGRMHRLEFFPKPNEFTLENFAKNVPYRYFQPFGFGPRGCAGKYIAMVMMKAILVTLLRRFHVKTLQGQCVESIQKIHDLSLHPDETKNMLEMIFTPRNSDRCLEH

[20] = Oral bioavailability in Sprague-Dawley rat at 2 mg/kg by LC-MS/MS method; assay type: ADME, organism-based; conditions: in vivo
Summary of the method: (§2)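 In the rat pharmacokinetic study, AUC was normalized for dose (μM·h·kg/mg), plasma clearance was expressed in mL/min/kg, and oral bioavailability was calculated.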

[21] = Plasma clearance in Sprague-Dawley rat at 2 mg/kg, po or 1 mg/kg, iv by LC-MS/MS method; assay type: ADME, organism-based; summary of the method: as §2
[22] = Fraction unbound in rat plasma at […] incubated for 4 hrs by equilibrium dialysis and LC/MS method; assay type: ADME, cell-free
[23] = system: Rattus norvegicus; test: Dose normalized AUC in Sprague-Dawley rat at 2 mg/kg, po or 1 mg/kg, iv by LC-MS/MS method; assay type: ADME, organism-based; conditions: in vivo; summary of the method: as §2
[24] = Intrinsic clearance in rat liver microsomes at […] incubated for 10 mins before NADPH addition by LC/MS method; assay type: ADME; conditions: read-out: CLH
[25] = system: Rhesus monkey; conditions: Macaca mulatta; 1 mg/kg

Cytochrome P450 3A4, sequence (P08684 whole entry): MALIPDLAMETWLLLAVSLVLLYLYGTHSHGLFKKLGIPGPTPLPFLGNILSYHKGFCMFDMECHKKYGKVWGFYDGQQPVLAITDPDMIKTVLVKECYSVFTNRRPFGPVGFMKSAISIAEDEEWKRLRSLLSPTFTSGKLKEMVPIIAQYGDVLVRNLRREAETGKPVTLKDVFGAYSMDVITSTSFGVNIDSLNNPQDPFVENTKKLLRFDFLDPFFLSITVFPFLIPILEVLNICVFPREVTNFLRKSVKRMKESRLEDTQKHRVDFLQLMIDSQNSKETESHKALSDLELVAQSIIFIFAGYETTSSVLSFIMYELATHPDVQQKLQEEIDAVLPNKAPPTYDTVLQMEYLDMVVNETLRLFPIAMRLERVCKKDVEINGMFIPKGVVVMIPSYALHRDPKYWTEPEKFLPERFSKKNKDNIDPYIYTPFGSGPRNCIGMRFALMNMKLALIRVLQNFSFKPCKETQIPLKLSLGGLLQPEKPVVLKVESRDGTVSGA
Cytochrome P450 2D6, sequence (P10635 whole entry): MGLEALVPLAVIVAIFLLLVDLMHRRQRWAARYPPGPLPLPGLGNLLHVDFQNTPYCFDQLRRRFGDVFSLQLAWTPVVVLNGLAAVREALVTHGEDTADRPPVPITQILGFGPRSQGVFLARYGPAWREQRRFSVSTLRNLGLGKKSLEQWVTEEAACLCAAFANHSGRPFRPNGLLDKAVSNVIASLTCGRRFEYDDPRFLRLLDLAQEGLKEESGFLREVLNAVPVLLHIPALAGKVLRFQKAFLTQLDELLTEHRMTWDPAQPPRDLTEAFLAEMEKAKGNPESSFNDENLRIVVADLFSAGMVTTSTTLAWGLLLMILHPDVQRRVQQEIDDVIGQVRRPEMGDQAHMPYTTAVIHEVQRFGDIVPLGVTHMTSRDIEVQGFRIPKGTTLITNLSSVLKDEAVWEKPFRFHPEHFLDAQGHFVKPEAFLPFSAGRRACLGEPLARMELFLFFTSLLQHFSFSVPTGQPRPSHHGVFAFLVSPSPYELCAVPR
Cytochrome P450 2C9, sequence (P11712 whole entry): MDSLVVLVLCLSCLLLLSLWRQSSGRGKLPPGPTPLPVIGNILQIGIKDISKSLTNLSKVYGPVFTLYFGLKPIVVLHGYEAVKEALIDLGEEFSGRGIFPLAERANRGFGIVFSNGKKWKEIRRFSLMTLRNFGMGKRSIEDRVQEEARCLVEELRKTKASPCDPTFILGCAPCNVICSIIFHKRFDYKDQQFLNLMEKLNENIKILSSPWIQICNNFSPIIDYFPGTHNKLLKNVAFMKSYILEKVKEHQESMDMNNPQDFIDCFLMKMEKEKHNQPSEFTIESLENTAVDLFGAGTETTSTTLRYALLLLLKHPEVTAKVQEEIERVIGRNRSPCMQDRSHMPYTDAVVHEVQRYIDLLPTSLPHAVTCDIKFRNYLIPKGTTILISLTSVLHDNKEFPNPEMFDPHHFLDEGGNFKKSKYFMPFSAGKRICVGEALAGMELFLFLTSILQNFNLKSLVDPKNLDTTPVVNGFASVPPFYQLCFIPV

## Cc1c(F)cncc1-c1nc2cc(F)c(F)cc2n1C1CC1
[1]
  Ratio IC50: 553
[2]
  clearance: 19 mL/min/kg
[3]
  IC50: > 10 µM
[4]
  CLint scaled: < 20 mL/min/kg
[5]
  IC50: 8.24 µM
[6]
  AUC/dose: 2.49 µM·kg·h/mg
[7]
  IC50: 0.258 µM
[8]
  IC50: > 10 µM
[9]
  Ratio IC50: > 1000
[10]
  inhibition: Active
[11]
  Ratio IC50: > 1000
[12]
  Ratio IC50: > 1000
[13]
  bioavailability: 88%
[14]
  IC50: 0.0005 µM
[15]
  inhibition (INH): Not Active

## CC(C)(O)c1cncc(-c2nc3cc(F)c(F)cc3n2C2CC2)c1
[16]
  inhibition (INH): Not Active
[17]
  Ratio IC50: 500
[1]
  Ratio IC50: 140
[18]
  inhibition (INH): Not Active
[3]
  IC50: > 10 µM
[19]
  IC50: 1.27 µM
[20]
  bioavailability: 94%
[5]
  IC50: > 50 µM
[21]
  clearance: 7 mL/min/kg
[8]
  IC50: > 10 µM
[10]
  inhibition: Active
[22]
  fraction unbound at 4 h: 0.14
[23]
  AUC/dose: 6.55 µM·kg·h/mg
[15]
  inhibition (INH): Not Active
[24]
  CLint scaled: < 20 mL/min/kg

## N#Cc1ccc(C2CCCc3cncn32)cc1 (stereo unspecified)
[25]
  inhibition: Active
